≈ marks a conversion by molar mass, not a printed value. Calls of active or inactive are those of the source. The rule behind the calls is not given here.
Assays:
Format in all cases: functional
KB [1] = test: Cytotoxicity against human KB cells by sulforhodamine B assay; details: read-out: ED50 (the source's name)
Method in brief: (§1)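 Cells grown in RPMI-1640 with 25 mM HEPES, 0.25% sodium bicarbonate, 10% FBS and 100 µg/mL kanamycin. Freshly trypsinized cells were seeded at 1500-7500 per well, and compounds were added from DMSO-diluted stock. After 3 days, attached cells were fixed with cold 50% TCA, stained with 0.4% SRB, and read at 562 nm. ED50 is the mean of ≥3 independent determinations.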

[2] = Cytotoxicity against human KB-VIN cells by sulforhodamine B assay; details: KBVIN, read-out: ED50 (the source's name); method in brief: as §1
[3] = Selectivity index, ratio of ED50 for human KB cells to ED50 for vincristine-resistant human KB-VIN cells
Method in brief: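 The ratio uses ED50 values from the 3-day SRB assay run in parallel on KB and vincristine-resistant KB-VIN cells. For each line, ED50 is the concentration giving 50% reduction in 562 nm absorbance relative to untreated cells, averaged over ≥3 independent determinations.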

A549 = test: Cytotoxicity against human A549 cells by sulforhodamine B assay; details: for EC50: read-out: ED50 (the source's name); method in brief: as §1
MCF7 = test: Cytotoxicity against human MCF7 cells by sulforhodamine B assay; details: read-out: ED50 (the source's name); method in brief: as §1
HCT-8 = test: Cytotoxicity against human HCT8 cells by sulforhodamine B assay; details: for EC50: read-out: ED50 (the source's name); method in brief: as §1
PC-3 = test: Cytotoxicity against human PC3 cells by sulforhodamine B assay; details: for EC50: read-out: ED50 (the source's name); method in brief: as §1
KB [4] = test: Cytotoxicity against human KB cells at 20 ug/mL by sulforhodamine B assay

In the case of `COC1=CC(O)=C2C(=O)C=C(c3ccccc3)OC2C1(C)C` (configuration not stated), the EC50 (KB [1]) is reported as 1.8 µg/mL (≈ 6.03 µM), the EC50 [2] is reported as 1.8 µg/mL (≈ 6.03 µM) and the “Ratio ED50” value [3] is reported as 1.

With `CCc1ccc(-c2cc(=O)c3c(O)c(CC)c(O)c(CC)c3o2)cc1` the EC50 (KB [1]) was greater than 20 µg/mL, the EC50 [2] was 5 µg/mL (≈ 14.8 µM) and the “Ratio ED50” value [3] was greater than 4.

With `CCC1=C(O)c2c(oc(-c3cccc4ccccc34)cc2=O)C(CC)(CC)C1=O` [2-(NAPHTHALEN-1-YL)-6,8,8-TRIETHYL DESMOSDUMOTIN B] the EC50 (KB [1]) was 0.6 µg/mL (≈ 1.54 µM), the EC50 [2] was 0.3 µg/mL (≈ 0.772 µM) and the “Ratio ED50” value [3] was 2. For the same molecule, the EC50 (A549) was 0.6 µg/mL (≈ 1.54 µM), the EC50 (MCF7) was 0.2 µg/mL (≈ 0.515 µM) and the EC50 (HCT-8) was 0.4 µg/mL (≈ 1.03 µM). For the same molecule, the EC50 (PC-3) was 0.4 µg/mL (≈ 1.03 µM).

For `CC[C@]1(O)C[C@H]2CN(CCc3c([nH]c4ccccc34)[C@@](C(=O)OC)(c3cc4c(cc3OC)N(C=O)[C@H]3[C@@](O)(C(=O)OC)[C@H](OC(C)=O)[C@]5(CC)C=CCN6CC[C@]43[C@@H]65)C2)C1` [VINCRISTINE], the EC50 (KB [1]) was 0.015 µg/mL (≈ 0.0182 µM), the EC50 [2] was 7 µg/mL (≈ 8.49 µM) and the “Ratio ED50” value [3] was 0.002. The EC50 (A549) was 0.004 µg/mL (≈ 0.00485 µM), the EC50 (MCF7) was 0.01 µg/mL (≈ 0.0121 µM) and the EC50 (HCT-8) was 0.02 µg/mL (≈ 0.0242 µM). For the same molecule, the EC50 (PC-3) was 0.01 µg/mL (≈ 0.0121 µM).

For `CCC1=C(O)c2c(oc(-c3ccc(C)cc3)cc2=O)C(CC)(CC)C1=O` [6,8,8-TRIETHYL-4-METHYL DESMOSDUMOTIN B], the EC50 (KB [1]) was 13.8 µg/mL (≈ 39.2 µM), the EC50 [2] was 0.03 µg/mL (≈ 0.0851 µM) and the “Ratio ED50” value [3] was 460. For the same molecule, the EC50 (A549) was 16 µg/mL (≈ 45.4 µM), the EC50 (MCF7) was greater than 20 µg/mL and the EC50 (HCT-8) was 15 µg/mL (≈ 42.6 µM). For the same molecule, the EC50 (PC-3) was 18 µg/mL (≈ 51.1 µM).

In the case of `CC1=C(O)c2c(oc(-c3ccc(C)cc3)cc2=O)C(C)(C)C1=O` [4-METHYL DESMOSDUMOTIN B], the EC50 (KB [1]) is reported as 22.5 µg/mL (≈ 72.6 µM), the EC50 [2] is reported as 1.09 µg/mL (≈ 3.51 µM) and the “Ratio ED50” value [3] is reported as 20.7.

For `CC1=C(O)C(C)(C)c2oc(-c3ccccc3)cc(=O)c2C1=O` [DESMOTUMOTIN B], the EC50 (KB [1]) was greater than 40 µg/mL, the EC50 [2] was 2 µg/mL (≈ 6.75 µM) and the “Ratio ED50” value [3] was greater than 20. The EC50 (A549) was greater than 20 µg/mL, the EC50 (MCF7) was greater than 20 µg/mL and the Activity (HCT-8) was “inactive”. For the same molecule, the Activity (PC-3) was “inactive”.

With `CC1=C(O)c2c(oc(-c3c(C)cc(C)cc3C)cc2=O)C(C)(C)C1=O` [2,4,6-TRIMETHYL DESMOSDUMOTIN B] the EC50 [2] was 5.82 µg/mL (≈ 17.2 µM), the Activity (KB [4]) was less than 50% and the “Ratio ED50” value [3] was greater than 3.4.

For `COC1=C(C)C(O)=C2C(=O)C=C(c3ccccc3)OC2C1(C)C` (configuration not stated), the EC50 (KB [1]) was 38.5 µg/mL (≈ 123 µM), the EC50 [2] was 23 µg/mL (≈ 73.6 µM) and the “Ratio ED50” value [3] was 1.7.

In the case of `CC1=C(O)c2c(oc(-c3ccccc3C)cc2=O)C(C)(C)C1=O` [2-METHYL DESMOSDUMOTIN B], the EC50 (KB [1]) is reported as 37.3 µg/mL (≈ 120 µM), the EC50 [2] is reported as 1.75 µg/mL (≈ 5.64 µM) and the “Ratio ED50” value [3] is reported as 21.3.

For `CCC1=C(OC)C(CC)(CC)C2OC(c3ccccc3)=CC(=O)C2=C1O` (configuration not stated) [6,8,8-TRIETHYL-7-METHOXY DESMOSDUMOTIN B], the EC50 (KB [1]) was 20 µg/mL (≈ 56.4 µM), the EC50 [2] was 15.5 µg/mL (≈ 43.7 µM) and the “Ratio ED50” value [3] was 1.3.

For `CC1=C(O)c2c(oc(-c3cccc4ccccc34)cc2=O)C(C)(C)C1=O` [2-(NAPHTHALEN-1-YL)DESMOSDUMOTIN B], the EC50 (KB [1]) was 0.51 µg/mL (≈ 1.47 µM), the EC50 [2] was 0.16 µg/mL (≈ 0.462 µM) and the “Ratio ED50” value [3] was 3.2. The EC50 (A549) was 0.6 µg/mL (≈ 1.73 µM), the EC50 (MCF7) was 0.6 µg/mL (≈ 1.73 µM) and the EC50 (HCT-8) was 0.4 µg/mL (≈ 1.15 µM). It also gave an EC50 (PC-3) of 0.5 µg/mL (≈ 1.44 µM).

In the case of `CCC1=C(O)c2c(occ(-c3ccccc3)c2=O)C(CC)(CC)C1=O`, the EC50 (KB [1]) is reported as 16 µg/mL (≈ 47.3 µM), the EC50 [2] is reported as 3.5 µg/mL (≈ 10.3 µM) and the “Ratio ED50” value [3] is reported as 4.6. The EC50 (A549) was 18 µg/mL (≈ 53.2 µM), the EC50 (MCF7) was 10 µg/mL (≈ 29.6 µM) and the EC50 (HCT-8) was 12 µg/mL (≈ 35.5 µM). The EC50 (PC-3) was greater than 20 µg/mL.

For `CCC1=C(O)c2c(oc(-c3cc4ccccc4c4ccccc34)cc2=O)C(CC)(CC)C1=O` [6,8,8-TRIETHYL-2-(PHENANTHREN-9-YL) DESMOSDUMOTIN B], the EC50 (KB [1]) was 5 µg/mL (≈ 11.4 µM), the EC50 [2] was 4.3 µg/mL (≈ 9.81 µM) and the “Ratio ED50” value [3] was 1.2. It also gave an EC50 (A549) of 8 µg/mL (≈ 18.2 µM), an EC50 (MCF7) of 4 µg/mL (≈ 9.12 µM) and an EC50 (HCT-8) of 5.6 µg/mL (≈ 12.8 µM). It also gave an EC50 (PC-3) of 6 µg/mL (≈ 13.7 µM).

For `CCCC1=C(O)c2c(oc(-c3ccccc3)cc2=O)C(CCC)(CCC)C1=O` [6,8,8-TRIPROPYL DESMOSDUMOTIN B], the EC50 (KB [1]) was 4 µg/mL (≈ 10.5 µM), the EC50 [2] was 0.63 µg/mL (≈ 1.66 µM) and the “Ratio ED50” value [3] was 6.4.

For `CCC1=C(O)c2c(oc(-c3ccc(CC)cc3)cc2=O)C(CC)(CC)C1=O` [6,8,8-TRIETHYL-4-ETHYL DESMOSDUMOTIN B], the EC50 (KB [1]) was 8 µg/mL (≈ 21.8 µM), the EC50 [2] was 0.025 µg/mL (≈ 0.0682 µM) and the “Ratio ED50” value [3] was 320.

Molecule `CCC1=C(O)c2c(oc(-c3ccccc3C)cc2=O)C(CC)(CC)C1=O` [6,8,8-TRIETHYL-2-METHYL DESMOSDUMOTIN B] has an EC50 (KB [1]) of 18 µg/mL (≈ 51.1 µM) and an EC50 [2] of 0.1 µg/mL (≈ 0.284 µM).

In the case of `CCc1ccc(-c2cc(=O)c3c(o2)C(C)(C)C(=O)C(C)=C3O)cc1` [4-ETHYL DESMOSDUMOTIN B], the EC50 (KB [1]) is reported as 20 µg/mL (≈ 61.7 µM), the EC50 [2] is reported as 1.54 µg/mL (≈ 4.75 µM) and the “Ratio ED50” value [3] is reported as 13.

For `CC1=C(O)c2c(oc(-c3cc(C)cc(C)c3)cc2=O)C(C)(C)C1=O` [3,5-DIMETHYL DESMOSDUMOTIN B], the EC50 (KB [1]) was 53 µg/mL (≈ 164 µM), the EC50 [2] was 2.91 µg/mL (≈ 8.97 µM) and the “Ratio ED50” value [3] was 18.2.

With `CCCC1=C(OC)C(CCC)(CCC)C2OC(c3ccccc3)=CC(=O)C2=C1O` (configuration not stated) [6,8,8-TRIPROPYL-7-METHOXY DESMOSDUMOTIN B] the EC50 (KB [1]) was 8.5 µg/mL (≈ 21.4 µM), the EC50 [2] was 7 µg/mL (≈ 17.7 µM) and the “Ratio ED50” value [3] was 1.2.

With `CCC1=C(O)c2c(oc(-c3ccccc3)cc2=O)C(CC)(CC)C1=O` [6,8,8-TRIETHYL DESMOSDUMOTIN B] the EC50 (KB [1]) was greater than 80 µg/mL, the EC50 [2] was 0.36 µg/mL (≈ 1.06 µM) and the “Ratio ED50” value [3] was greater than 222. The Activity (A549) was “inactive”, the EC50 (MCF7) was greater than 20 µg/mL and the Activity (HCT-8) was “inactive”. For the same molecule, the Activity (PC-3) was “inactive”.

For `CCC1=C(O)c2c(oc(-c3ccccc3)cc2=O)C(C)(C)C1=O` [6-ETHYL-8,8-DIMETHYL DESMOSDUMOTIN B], the EC50 (KB [1]) was greater than 20 µg/mL, the EC50 [2] was 0.6 µg/mL (≈ 1.93 µM) and the “Ratio ED50” value [3] was greater than 33.

Source: ChEMBL document CHEMBL1150376, “Antitumor agents 260. New desmosdumotin B analogues with improved in vitro anticancer activity” (2008)
